Three substances from PMC7080202 (Medicinal Chemistry Research, 2013) can be followed below.

Where two headings read alike, the source gives them in different places. Where only a bound is given, the exact number is not on record here.

The test system of series [1] is MDCK cells. Conditions: for Cytotoxicity Minimum cytotoxic concentration: microscopically detectable alteration of normal cell morphology; for CC50: read-out: Cytotoxicity CC50, MTS assay. On the technique in general: Tetrazolium assays rely on reduction of a dye to a coloured formazan, in cell work by metabolically active cells.
For series [2], the system named is Herpes simplex virus-2 (G). The series is described as follows: microbe, parasite or virus in culture. The settings on record: read-out: EC50 Herpes simplex virus-2 (G); HEL cell culture. It counts as cell-based, herpes simplex virus type 2.
Series [3] concerns Herpes simplex virus-1 (KOS). The series is described as follows: microbe, parasite or virus in culture. It counts as cell-based, herpes simplex virus type 1. Conditions: read-out: EC50 Herpes simplex virus-1 (KOS); HEL cell culture.
The test system of series [4] is Punta Toro virus. The series is described as follows: microbe, parasite or virus in culture. The series is classed as cell-based. The settings on record: read-out: Antiviral activity EC50 Punta Toro virus; Vero cell cultures.
The subject of series [5] is Vesicular stomatitis virus. The series is described as follows: microbe, parasite or virus in culture. The series is classed as cell-based. The settings on record: read-out: EC50 Vesicular stomatitis virus.
Series [6] has as its system Influenza B. The series is described as follows: Anti-influenza virus activity, influenza B in MDCK cells. The series is classed as cell-based, influenza B virus B/Hong Kong/5/72. Conditions: read-out: Antiviral EC50 Influenza B MTS; MDCK cells; MTS.
Series [7] has as its system Influenza A H1N1 subtype. Kind of series: Anti-influenza virus activity, influenza A H1N1 in MDCK cells. Conditions: read-out: Antiviral EC50 Influenza A H1N1 subtype MTS; MDCK cells; MTS. The series is classed as cell-based, influenza A virus A/Puerto Rico/8/34 (H1N1).
In series [8] the test system is Para-influenza-3 virus. The series is described as follows: organism not typed. It counts as cell-based, parainfluenza-3 virus. Conditions: read-out: Antiviral activity EC50 Para-influenza-3 virus.
The subject of series [9] is Vero cell cultures. The series is described as follows: Cytotoxicity. It counts as cell-based. Summed up:
(§1)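 Cell cultures incubated with varying concentrations of test compound, then examined by microscopy. MCC is the lowest concentration that causes a microscopically detectable alteration of normal cell morphology. HEL, Vero and HeLa lines were monitored regularly for mycoplasma and found free of it.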

Series [10] concerns Human embryonic lung cell cultures. The series is described as follows: Cytotoxicity. The series is classed as cell-based. Summed up:
as §1

Series [11] concerns Sindbis virus. Kind of series: microbe, parasite or virus in culture. Conditions: read-out: Antiviral activity EC50 Sindbis virus; Vero cell cultures. The series is classed as cell-based.
Series [12] relates to Crandell-Rees feline kidney cells. The series is described as follows: Cytotoxicity. The series is classed as cell-based.
Series [13] deals with Vesicular stomatitis virus. The series is classed as cell-based. The settings on record: read-out: Antiviral activity EC50 Vesicular stomatitis virus.
Series [14] relates to Feline herpes virus. The series is described as follows: Antiviral CPE assay, feline herpes virus in CRFK cells. The settings on record: read-out: EC50 Feline herpes virus; CRFK cell culture. The series is classed as cell-based.
Series [15] has as its system Coxsackie virus B4. Kind of series: microbe, parasite or virus in culture. Conditions: read-out: Antiviral activity EC50 Coxsackie virus B4; Vero cell cultures. It counts as cell-based.
For series [16], the system named is Feline corona virus. Kind of series: Antiviral CPE assay, feline corona virus in CRFK cells. It counts as cell-based, feline coronavirus (FIPV). Conditions: read-out: EC50 Feline corona virus; CRFK cell culture.
Series [17] concerns Vaccinia virus. Kind of series: microbe, parasite or virus in culture. It counts as cell-based. The settings on record: read-out: EC50 Vaccinia virus.
Series [18] deals with Influenza A H3N2 subtype. The series is described as follows: Anti-influenza virus activity, influenza A H3N2 in MDCK cells. The series is classed as cell-based, influenza A virus A/Hong Kong/7/87 (H3N2). Conditions: read-out: Antiviral EC50 Influenza A H3N2 subtype MTS.
Series [19] concerns Herpes simplex virus-1TK-KOS ACV^r. Kind of series: microbe, parasite or virus in culture. The series is classed as cell-based, herpes simplex virus type 1. The settings on record: read-out: EC50 Herpes simplex virus-1TK-KOS ACV^r; HEL cell culture.
Series [20] deals with HeLa cell cultures. The series is described as follows: Cytotoxicity. It counts as cell-based. In a few lines: as §1
Series [21] concerns Reovirus-1. The series is described as follows: organism not typed. It counts as cell-based. The settings on record: read-out: Antiviral activity EC50 Reovirus-1; Vero cell cultures.
For series [22], the system named is Coxsackie virus B4. The series is described as follows: microbe, parasite or virus in culture. The series is classed as cell-based. The settings on record: read-out: Antiviral activity EC50 Coxsackie virus B4; HeLa cell cultures.
Series [23] deals with Cytomegalovirus AD-169 strain. The series is classed as cell-based, human cytomegalovirus. Conditions: both strains of HCMV (AD-169 and Davis).

A word on the CC50: it is the concentration that lowers cell viability or growth by half. As a reminder, the EC50 is the midpoint of the concentration-response curve. On to “1-{[(4-Chlorophenyl)methylidene]amino}-3-{[(3Z)-2-oxo-2,3-dihydro-1H-indol-3-ylidene]amino}thiourea [4e]”, for which the “Cytotoxicity Minimum cytotoxic concentration” value in series [1] is over 100. For the same substance, the 50% cytotoxic concentration (CC50) in [1] was over 100 µM. Further, the EC50 in [2], in series [3], in series [4], in [5], in series [6] and in series [7] was over 100 µM throughout. For the same substance, the EC50 in series [8], in series [11], in [13], in [14], in series [15] and in series [16] was over 100 µM in each case. The EC50 in series [17], in [18], in series [19], in [21] and in series [22] was over 100 µM throughout. The Minimum cytotoxic concentration in series [9] is over 100 µM; in series [10], 100 µM; in series [12], over 100 µM; in series [20] it was over 100 µM.
As for “1-{[(4-Nitrophenyl)methylidene]amino}-3-{[(3Z)-2-oxo-2,3-dihydro-1H-indol-3-ylidene]amino}thiourea [4d]”, the “Cytotoxicity Minimum cytotoxic concentration” value in series [1] is listed as over 100. In addition, the CC50 in series [1] is over 100 µM. In addition, the EC50 in series [2] is over 100 µM; in series [3] it was over 100 µM; in series [4], over 20 µM; in [5], over 100 µM; in [6], over 100 µM; in [7], over 100 µM. For the same substance, the EC50 in series [8] was over 20 µM; in series [11] it was over 20 µM; in series [13] it was over 100 µM; in series [14], over 100 µM; in series [15], over 20 µM; in [16], over 100 µM. The 50% effective concentration (EC50) in series [17] was over 100 µM; in series [18] it was over 100 µM; in [19], over 100 µM; in series [21] it was over 20 µM; in [22], over 100 µM. The Minimum cytotoxic concentration in [9] was 100 µM; in series [10] it was 100 µM; in [12], over 100 µM; in series [20] it was over 100 µM.
Regarding “3-[(1H-indol-3-ylmethylidene)amino]-1-{[(3Z)-2-oxo-2,3-dihydro-1H-indol-3-ylidene]amino}thiourea [4a]”, in series [1], the “Cytotoxicity Minimum cytotoxic concentration” value is listed as 20. Also, in [1], the CC50 was 51 µM. In addition, the EC50 in series [2] is over 20 µM; in series [3] it was over 20 µM; in series [4] it was over 20 µM; in [5], over 20 µM; in series [6], over 4 µM; in series [7], over 4 µM. For the same substance, the EC50 in series [8], in series [11], in series [13], in [14], in [15] and in series [16] was over 20 µM in each case. Besides, the EC50 in series [17] is over 20 µM; in series [18] it was over 4 µM; in series [19], over 20 µM; in series [21] it was over 20 µM; in [22] it was over 20 µM. The Minimum cytotoxic concentration in [9] is 100 µM; in series [10] it was 60 µM; in series [12], 86 µM; in series [20] it was at least 20 µM. The “antiviral activity against HCMV (in words)” value in series [23] is on record as “moderate activity”.
